Results: ChEMBL document CHEMBL1156731, “Antifungal activity of synthetic di(hetero)arylamines based on the benzo[b]thiophene moiety” (2008)
Values after ≈ are worked out from the molar mass of the structure shown. Active and inactive are the calls of the source. The calls are words filed in the database; no cut-off is given here.

Columns and labels:
Pichia kudriavzevii = experiment: Antifungal activity against Candida krusei ATCC 6258 after 48 hrs by broth macrodilution method; type: functional; conditions: ATCC 6258, 48 h
Outline: (§1)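 Yeasts grown 1 day on SDA at 37 °C, subcultured, suspended in saline and diluted in MOPS-buffered RPMI 1640 (pH 7.0) to 1-2 × 10^3 CFU/mL. Broth macrodilution per CLSI M27-A2, twofold dilutions 200-0.8 µg/mL (DMSO ≤2% final), aerobic, 37 °C, 48 h. MIC = 80% turbidity reduction vs drug-free control; MFC from SDA subculture at 37 °C. Three independent experiments in duplicate.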

Candida albicans [1] = experiment: Antifungal activity against Candida albicans ATCC 10231 assessed as red fluorescence stained with FUN1 by flow cytometry; type: functional
Outline: (§2)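 Overnight SDA cells suspended in RPMI 1640 at (2.0 ± 0.2) × 10^6 CFU/mL. Twofold dilutions 256 to one µg/mL applied at 35 °C, humid, no agitation, 2, 4 and 24 h. Washed; FUN-1 0.5 µM in PBS/2% glucose (20 min, 35 °C, FL2) or PI 1 µg/mL with 0.125% deoxycholate (~10 min, room temperature, FL3). ≥7500 events; marker included ≤5% of drug-free control cells.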

Trichophyton rubrum = experiment: Antifungal activity against Trichophyton rubrum FF5 after 5 days by broth macrodilution method; type: functional; conditions: 120 h
Outline: (§3)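 Dermatophytes grown 5 days on SDA at 30 °C, subcultured. Conidial suspensions in saline were adjusted in MOPS-buffered RPMI 1640 (pH 7.0) to 1-2 × 10^4 CFU/mL. Macrodilution adapted from CLSI M38-A with 200-0.8 µg/mL twofold dilutions (DMSO ≤2%), incubated at 30 °C for 5 days. MIC at 80% turbidity reduction vs control; MFC by SDA subculture at 30 °C. Triplicate experiments in duplicate.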

Nannizzia gypsea = experiment: Antifungal activity against Microsporum gypseum FF3 after 5 days by broth macrodilution method; type: functional; conditions: 120 h; outline: as §3
Candida albicans [2] = experiment: Inhibition of germ tube formation in Candida albicans ATCC 10231 after 3 hrs by hemocytometer; type: functional, organism-based
Outline: (§4)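 Overnight SDA cultures (37 °C) were suspended in NYP medium (N-acetylglucosamine 10^-3 mol/L, YNB 3.35 g/L, proline 10^-3 mol/L, NaCl 4.5 g/L, pH 6.7) at (1.0 ± 0.2) × 10^6 CFU/mL. Compound added at 1/2, 1/4 and 1/8 MIC (1% DMSO final), 3 h at 37 °C. 100 cells counted by hemocytometer; germ tube at least blastospore diameter, pseudohyphae excluded. Mean ± SD, three experiments.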

[3] = test system: Trichophyton mentagrophytes; experiment: Antifungal activity against Trichophyton mentagrophytes FF7 after 5 days by broth macrodilution method; type: functional; conditions: 120 h; outline: as §3
Candida albicans [4] = experiment: Inhibition of germ tube formation in Candida albicans D5 after 3 hrs by hemocytometer; type: functional, organism-based; outline: as §4
Epidermophyton floccosum = experiment: Antifungal activity against Epidermophyton floccosum FF9 after 5 days by broth macrodilution method; type: functional; conditions: 120 h; outline: as §3
Candida albicans [5] = experiment: Antifungal activity against Candida albicans D5 after 48 hrs by broth macrodilution method; type: functional; outline: as §1
Microsporum canis = experiment: Antifungal activity against Microsporum canis FF1 after 5 days by broth macrodilution method; type: functional; conditions: 120 h; outline: as §3
Nakaseomyces glabratus = experiment: Antifungal activity against Candida glabrata D10R after 48 hrs by broth macrodilution method; type: functional
Outline: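 Broth macrodilution per CLSI M27-A2 (minor modifications). Inoculum 1-2 × 10^3 CFU/mL in RPMI 1640 with L-glutamine, MOPS-buffered 0.165 M, pH 7.0. Twofold dilutions 200-0.8 µg/mL from DMSO stock (final DMSO ≤2%). Aerobic, 37 °C, 48 h. MIC = lowest concentration giving 80% turbidity reduction versus drug-free control. Three independent experiments in duplicate.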

Aspergillus fumigatus [6] = experiment: Antifungal activity against Aspergillus fumigatus ATCC 46645 assessed as red fluorescence stained with PI by flow cytometry; type: functional
Outline: (§5)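 Conidia from 4–7-day SDA cultures suspended in water with 0.01% Tween 80 at (2.0 ± 0.2) × 10^6 CFU/mL. Exposed to twofold dilutions 256 to one µg/mL at 35 °C, water bath with agitation, 3, 4 and 24 h. FUN-1 0.5 µM (20 min, 35 °C, FL2) or PI 1 µg/mL (1 h, 35 °C, FL3); ≥7500 events; positive-cell marker set at ≤5% of drug-free controls.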

Candida tropicalis = experiment: Antifungal activity against Candida tropicalis ATCC 13803 after 48 hrs by broth macrodilution method; type: functional; conditions: ATCC 13803, 48 h; outline: as §1
Candida albicans [7] = experiment: Antifungal activity against Candida albicans ATCC 10231 after 48 hrs by broth macrodilution method; type: functional; conditions: ATCC 10231, 48 h; outline: as §1
Aspergillus niger = experiment: Antifungal activity against Aspergillus niger ATCC 16404 after 3 days by broth macrodilution method; type: functional; conditions: ATCC 16404, 72 h
Outline: (§6)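 Aspergillus inoculum from 3-day SDA subcultures at 30 °C; conidial suspension in 0.85% saline, diluted in RPMI 1640 (L-glutamine, no bicarbonate, 0.165 M MOPS, pH 7.0) to 1-2 × 10^4 CFU/mL. Twofold dilutions 200-0.8 µg/mL from DMSO stock (final DMSO ≤2%); macrodilution per CLSI M38-A, 30 °C, 3 days. MIC = lowest concentration giving 80% turbidity reduction vs drug-free control; MFC by subculture on SDA. Three independent experiments in duplicate.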

Aspergillus flavus = experiment: Antifungal activity against Aspergillus flavus F44 after 3 days by broth macrodilution method; type: functional; conditions: 72 h; outline: as §6
Aspergillus fumigatus [8] = experiment: Antifungal activity against Aspergillus fumigatus ATCC 46645 after 3 days by broth macrodilution method; type: functional; conditions: ATCC 46645, 72 h; outline: as §6
Aspergillus fumigatus [9] = experiment: Antifungal activity against Aspergillus fumigatus ATCC 46645 assessed as red fluorescence stained with FUN1 by flow cytometry; type: functional, organism-based; outline: as §5
Candida albicans [10] = experiment: Antifungal activity against Candida albicans ATCC 10231 assessed as red fluorescence stained with PI by flow cytometry; type: functional; outline: as §2
Candida albicans [11] = experiment: Inhibition of germ tube formation in Candida albicans M1 after 3 hrs by hemocytometer; type: functional, organism-based; outline: as §4

Structure (SMILES) | MFC (Pichia kudriavzevii) | MIC (Pichia kudriavzevii) | MFC (Trichophyton rubrum) | MIC (Trichophyton rubrum) | MFC (Nannizzia gypsea) | MIC (Nannizzia gypsea) | MFC [3] | MIC [3] | MFC (Epidermophyton floccosum) | MIC (Epidermophyton floccosum) | MFC (Candida albicans [5]) | MIC (Candida albicans [5]) | MFC (Microsporum canis) | MIC (Microsporum canis) | MFC (Aspergillus niger) | MIC (Aspergillus niger) | MFC (Aspergillus flavus) | MIC (Aspergillus flavus) | MFC (Aspergillus fumigatus [8]) | MIC (Aspergillus fumigatus [8]) | further results
c1cncc(Nc2csc3ccccc23)c1 | > 100 mg/L | 100 mg/L (≈ 442 µM) | 12.5 mg/L (≈ 55.2 µM) | 3.13 mg/L (≈ 13.8 µM) | > 12.5 mg/L | 12.5 mg/L (≈ 55.2 µM) | > 12.5 mg/L | 12.5 mg/L (≈ 55.2 µM) | > 12.5 mg/L | 12.5 mg/L (≈ 55.2 µM) | > 50 mg/L | 50 mg/L (≈ 221 µM) | > 12.5 mg/L | 12.5 mg/L (≈ 55.2 µM) | > 100 mg/L | 50 mg/L (≈ 221 µM) | 100 mg/L (≈ 442 µM) | 50 mg/L (≈ 221 µM) | > 50 mg/L | 25 mg/L (≈ 110 µM) | Activity (Candida albicans [1]): 60%; Activity (Candida albicans [2]): Active; Activity (Candida albicans [4]): Active; MFC (Nakaseomyces glabratus): > 50 mg/L; MIC (Nakaseomyces glabratus): 50 mg/L (≈ 221 µM); Activity (Aspergillus fumigatus [6]): 40%; MFC (Candida tropicalis): > 100 mg/L; MIC (Candida tropicalis): 100 mg/L (≈ 442 µM); MFC (Candida albicans [7]): 100 mg/L (≈ 442 µM); MIC (Candida albicans [7]): 50 mg/L (≈ 221 µM); Activity (Aspergillus fumigatus [9]): Active; Activity (Candida albicans [10]): 40%; Activity (Candida albicans [11]): Active
C[C@@H]1[C@H](O)[C@@H](C)/C=C/C=C/C=C/C=C/C=C/C=C/C=C/[C@H](O[C@@H]2O[C@H](C)[C@@H](O)[C@H](N)[C@@H]2O)C[C@@H]2O[C@](O)(C[C@@H](O)C[C@@H](O)[C@H](O)CC[C@@H](O)C[C@@H](O)CC(=O)O[C@H]1C)C[C@H](O)[C@H]2C(=O)O [AMPHOTERICIN B] | – | – | – | – | – | – | – | – | – | – | – | – | – | – | 4 mg/L (≈ 4.33 µM) | 1 mg/L (≈ 1.08 µM) | 8 mg/L (≈ 8.66 µM) | 2 mg/L (≈ 2.16 µM) | 4 mg/L (≈ 4.33 µM) | 2 mg/L (≈ 2.16 µM) | Activity (Candida albicans [1]): 60%; Activity (Aspergillus fumigatus [6]): 40%; Activity (Aspergillus fumigatus [9]): Active; Activity (Candida albicans [10]): 40%
CCOC(=O)c1sc2ccccc2c1Nc1ccc(O)cc1O | > 50 mg/L | 25 mg/L (≈ 75.9 µM) | 25 mg/L (≈ 75.9 µM) | 12.5 mg/L (≈ 38 µM) | 25 mg/L (≈ 75.9 µM) | 12.5 mg/L (≈ 38 µM) | 25 mg/L (≈ 75.9 µM) | 12.5 mg/L (≈ 38 µM) | 12.5 mg/L (≈ 38 µM) | 6.25 mg/L (≈ 19 µM) | > 50 mg/L | 25 mg/L (≈ 75.9 µM) | 12.5 mg/L (≈ 38 µM) | 12.5 mg/L (≈ 38 µM) | > 100 mg/L | > 100 mg/L | > 100 mg/L | > 100 mg/L | > 100 mg/L | > 100 mg/L | Activity (Candida albicans [2]): Active; Activity (Candida albicans [4]): Active; MFC (Nakaseomyces glabratus): > 50 mg/L; MIC (Nakaseomyces glabratus): 25 mg/L (≈ 75.9 µM); MFC (Candida tropicalis): > 50 mg/L; MIC (Candida tropicalis): 50 mg/L (≈ 152 µM); MFC (Candida albicans [7]): > 200 mg/L; MIC (Candida albicans [7]): 25 mg/L (≈ 75.9 µM); Activity (Candida albicans [11]): Active
CCOC(=O)c1sc2ccccc2c1Nc1ccc(OC)cc1OC | > 200 mg/L | > 200 mg/L | > 200 mg/L | > 200 mg/L | > 200 mg/L | > 200 mg/L | > 200 mg/L | > 200 mg/L | > 200 mg/L | > 200 mg/L | > 200 mg/L | > 200 mg/L | > 200 mg/L | > 200 mg/L | > 200 mg/L | > 200 mg/L | > 200 mg/L | > 200 mg/L | > 200 mg/L | > 200 mg/L | MFC (Nakaseomyces glabratus): > 200 mg/L; MIC (Nakaseomyces glabratus): > 200 mg/L; MFC (Candida tropicalis): > 200 mg/L; MIC (Candida tropicalis): > 200 mg/L; MFC (Candida albicans [7]): > 200 mg/L; MIC (Candida albicans [7]): > 200 mg/L
CCOC(=O)c1sc2ccccc2c1Nc1cccnc1 | > 200 mg/L | > 200 mg/L | > 50 mg/L | 3.13 mg/L (≈ 10.5 µM) | > 50 mg/L | 6.25 mg/L (≈ 20.9 µM) | > 50 mg/L | 3.13 mg/L (≈ 10.5 µM) | > 50 mg/L | 6.25 mg/L (≈ 20.9 µM) | > 200 mg/L | > 200 mg/L | > 50 mg/L | 3.13 mg/L (≈ 10.5 µM) | > 200 mg/L | > 200 mg/L | > 200 mg/L | > 200 mg/L | > 200 mg/L | > 200 mg/L | MFC (Nakaseomyces glabratus): > 200 mg/L; MIC (Nakaseomyces glabratus): > 200 mg/L; MFC (Candida tropicalis): > 200 mg/L; MIC (Candida tropicalis): > 200 mg/L; MFC (Candida albicans [7]): > 200 mg/L; MIC (Candida albicans [7]): > 200 mg/L
